Consider one substance from PMC5384874 (Medicinal chemistry (Shariqah (United Arab Emirates)), 2017).

Holding throughout (type): cell-based, human
One data set has as its system A549. As to the kind of experiment: Cytotoxicity assay, CCK-8 method, A549. Conditions: read-out: IC50, cytotoxicity against A549; A549, CCK-8, 24 h incubation. In outline:
(§1)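 Cells grown in RPMI with 10% fetal bovine serum, penicillin (100 U/mL) and streptomycin (50 μg/mL), seeded in 96-well plates at […]. Test compound added at increasing concentrations; untreated cells as control. Incubated 24 h at 37 °C, 5% CO2, humidified. CCK-8 added, 2 h at 37 °C, read with europium detection protocol. IC50 versus DMSO-treated wells by logit method, at least three independent tests.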

In another data set the test system is MCF-7. The experiment in a line: Cytotoxicity assay, CCK-8 method, MCF-7. To be noted: read-out: IC50, cytotoxicity against MCF-7; MCF-7, CCK-8, 24 h incubation. In outline:
as §1
On the technique in general: Tetrazolium assays rely on reduction of a dye to a coloured formazan, in cell work by metabolically active cells.

Another data set concerns HeLa. As to the kind of experiment: Cytotoxicity assay, CCK-8 method, HeLa. To be noted: read-out: IC50, cytotoxicity against HeLa, CCK-8, 24 h incubation. In outline:
as §1

With phylactones F/G [5/6], the IC50 in the data set on A549 came to 7.8 µM; in the data set with MCF-7, 5.2 µM; with HeLa, 9.6 µM.

In general, IC50 refers to the concentration at which inhibition is half-maximal.
